High-throughput results deposited in PubChem BioAssay by several laboratories.
This is a sample that favours compounds with a hit; in the whole collection about 3.5% have one here.
FLuc inhib CS – Photinus pyralis luciferase inhibition counter-screen; P08659; ATPLite firefly luciferase biochemical luminescence, 10 min; inhibition, % at 10 µM; hit rate 1.5% among 200,000; AID 1006;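 active = inhibition above about 50% when tested at 10 µM, limit read from the data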
Target sequence (P08659 whole entry, looked up): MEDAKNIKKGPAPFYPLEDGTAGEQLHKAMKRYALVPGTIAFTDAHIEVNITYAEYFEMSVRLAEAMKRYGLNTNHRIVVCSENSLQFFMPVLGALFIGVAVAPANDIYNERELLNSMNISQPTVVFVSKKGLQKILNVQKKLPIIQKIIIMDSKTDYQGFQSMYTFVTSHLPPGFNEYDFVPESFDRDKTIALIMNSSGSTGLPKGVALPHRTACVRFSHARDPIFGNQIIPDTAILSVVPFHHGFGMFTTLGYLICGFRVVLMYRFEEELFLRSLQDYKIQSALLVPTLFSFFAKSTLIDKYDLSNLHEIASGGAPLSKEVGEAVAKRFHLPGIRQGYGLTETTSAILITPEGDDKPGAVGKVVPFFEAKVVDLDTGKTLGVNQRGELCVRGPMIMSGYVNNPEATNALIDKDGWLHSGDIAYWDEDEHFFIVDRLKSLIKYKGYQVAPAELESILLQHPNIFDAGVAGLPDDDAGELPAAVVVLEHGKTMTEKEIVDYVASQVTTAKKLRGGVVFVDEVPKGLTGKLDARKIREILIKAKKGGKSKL
STAT1 activator – STAT1 signaling activation | NIH 3T3 STAT1-luciferase reporter, IFN-gamma, luminescence; 100% = IFN-gamma alone, no compound | activation (% of control), % at 5.5 µM | hit rate 2.6% among 200,000 | AID 932;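 active = activation above the screen-wide mean activation plus 3 SD, cut at about 130% in these data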
APP 5'UTR act – APP 5'UTR luciferase reporter activation | SH-SY5Y APP 5'UTR luciferase reporter, luminescence; zero percent = DMSO vehicle wells | activation, % at 2 µM | hit rate 1% among 190,000;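 active = activation above a set limit, based on mean plus 3 SD of controls, cut at about 140% in these data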
NF-kB neuron act – NF-kB expression increase, human neuronal cells; NF-kB reporter expression; hits give high values; fold change at 12.5 µM; hit rate 1.6% among 190,000; AID 1239; in the data active = fold change above about 3.3
Pf gamet viab – kills late stage P. falciparum gametocytes; P. falciparum stage V gametocytes, ATP luminescence, 24 h; inhibition, % at 10.9 µM; hit rate 0.065% among 150,000; AID 743093;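 active = inhibition above the mean plus 3 SD of compounds within the control limits, set per campaign, cut at about 38% in these data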
FLuc act counter – affects firefly luciferase, flagging false hits in luciferase stimulation screens; P08659; ATPlite luciferase biochemical, luminescence, 10 min; 0 = ATP-free wells, 1 = DMSO control; activation factor at 10 µM; 200,000 tested, under 10 active;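 active = luciferase activation factor, scaled between plate controls, of at least 2 with compound at 10 µM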
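Assay system – cell-free luciferase reagent · Medium – PBS-based ATP solution · Dosing – test compounds dosed from 2 mM stocks in 100% DMSO · Timing – 10 min, room temperature · Technique – light output (luminescence) · Measure – luminescence gain marking luciferase activators · Controls – No-ATP low control, compound-free enzyme-plus-ATP high control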
Of the large screens only hits and unclear results are named; the others gave an inactive call.

Cc1ccccc1C(=O)NC(CC(C)C)C(=O)OCc1cc(=O)n2cc(Br)ccc2n1 (centres undefined)	STAT1 activator 137.7, NF-kB neuron act 3.53
COCCn1c(SCC(=O)Nc2ccc(OC)cc2OC)nc2ccccc2c1=O	none (no result: FLuc inhib CS, STAT1 activator, APP 5'UTR act, NF-kB neuron act, FLuc act counter)
COC(=O)C1CCN(C(=O)/C=C/c2ccc3c(c2)OCO3)CC1	none (no result: FLuc inhib CS, STAT1 activator, APP 5'UTR act, NF-kB neuron act, FLuc act counter)
COc1ccccc1Nc1nnc(SCC(=O)Nc2nc(-c3ccc(F)cc3)cs2)s1	none (no result: NF-kB neuron act)
COC(=O)CN1C(=O)[C@H]2[C@@H](c3ccc(C)o3)N3C(=O)CN(Cc4ccccc4)C(=O)[C@@]3(C)[C@H]2C1=O	none (no result: FLuc inhib CS, STAT1 activator, APP 5'UTR act, NF-kB neuron act, FLuc act counter)
Cc1ccc(NCCCCO)cc1C	none (no result: Pf gamet viab)
Cc1c(C(=O)Nc2nc3ccccc3[nH]2)oc2ccc(Br)cc12	none
O=C(Nc1cccc(Cl)c1)c1ccc(OC(=S)N2CCOCC2)cc1	STAT1 activator 130, APP 5'UTR act 157 (no result: Pf gamet viab)
CCC(=O)Nc1ccc(NC(=S)NC(=O)c2cc3ccccc3o2)cc1	none
CC(=O)CSc1ccc(-c2nc3cc(C)c(C)cc3[nH]2)cn1	FLuc inhib CS 85
CC(C)CCNC(=O)c1ccc(-c2ccccc2)cc1	STAT1 activator 132 (no result: Pf gamet viab)
COc1cc(C=O)ccc1OCc1ccc(Cl)nc1	FLuc inhib CS 59.3, STAT1 activator 136.5 (no result: NF-kB neuron act, Pf gamet viab)
CCn1c(-c2ccccc2)csc1=Nc1ccc(S(=O)(=O)O)cc1	FLuc inhib CS 54
Nc1c(C(=O)NC23CC4CC(CC(C4)C2)C3)sc2nc3c(c(C(F)(F)F)c12)CCC3	none (no result: Pf gamet viab)
Cc1cc2nc(-c3ccc(SCC(=O)Nc4nccs4)nc3)[nH]c2cc1C	APP 5'UTR act 156
Cc1occc1-c1nnc(SCC(=O)c2ccccc2)n1CC1CCCO1 (centres undefined)	none (no result: Pf gamet viab)
Cc1ccccc1-c1cccc(CN2CCN(C)C(CCO)C2)c1 (centres undefined)	none (no result: FLuc inhib CS, STAT1 activator, APP 5'UTR act, NF-kB neuron act, FLuc act counter)
CCn1cc([N+](=O)[O-])c(C(=O)Nc2ccc3c(c2)OCCO3)n1	FLuc inhib CS 56 (no result: Pf gamet viab)
CCOc1ccc(NC(=S)Nc2cc(C)[nH]n2)cc1	STAT1 activator 132 (no result: NF-kB neuron act)
O=C(Nc1ccn(Cc2ccccc2)n1)c1ccc(F)cc1	FLuc inhib CS 50, STAT1 activator 138
COC(=O)Cn1c(O)c(N=NC(=O)c2ccc3c(c2)OCO3)c2ccccc21	FLuc inhib CS 76
COC(=O)Cc1ccc(NC(=S)N2CCN(c3ccc(OC)cc3)CC2)cc1	none
Cc1cccc(-c2cc3nc(C)cc(C)n3n2)c1	STAT1 activator 150.0, APP 5'UTR act 142.5, NF-kB neuron act 5.93
CC1CCc2nc(NC(=O)C3COc4ccccc4O3)sc2C1 (centres undefined)	APP 5'UTR act 168 (no result: Pf gamet viab)
CCOc1ccc(OCc2cccc(C(=O)O)c2)cc1	FLuc inhib CS 93, NF-kB neuron act 12 (no result: STAT1 activator, APP 5'UTR act, Pf gamet viab)
Cc1ccc(S(=O)(=O)N2CCC(C(=O)Nc3nnc(-c4ccco4)s3)CC2)cc1	none
CC(C)(C)c1csc(NC(=O)Nc2ccccc2)n1	STAT1 activator 136, NF-kB neuron act 4.9
Nc1ncnc(Nc2ccc(F)cc2)n1	none
CCC(=O)c1cn([C@H](CCC(OC)OC)CC(=O)OC(C)(C)C)cc1CC	none (no result: FLuc inhib CS, STAT1 activator, APP 5'UTR act, NF-kB neuron act, FLuc act counter)
COCCNC(=S)N/N=C/c1ccc2c(c1)OCCO2	FLuc inhib CS 58.8
COc1ccc(NS(=O)(=O)c2cc(NC(=O)c3ccco3)ccc2N2CCCCC2)cc1	none
Cc1ccc(C(=O)Nc2nc(C(C)(C)C)cs2)s1	STAT1 activator 146, NF-kB neuron act 5 (no result: Pf gamet viab)
c1ccc(-c2csc(NNC3=NCCCCC3)n2)cc1	STAT1 activator 132
O=C(O)c1cccc(COc2ccc(CO)cc2Cl)c1	FLuc inhib CS 85 (no result: STAT1 activator, APP 5'UTR act, Pf gamet viab)
CC(C)(C)c1csc(N/N=C/c2ccc(O)cc2)n1	none (no result: FLuc inhib CS, STAT1 activator, APP 5'UTR act, NF-kB neuron act, FLuc act counter)
Oc1ccc(Cl)cc1CNc1ccc(Br)cn1	NF-kB neuron act 4.9 (no result: Pf gamet viab)
O=C1/C(=C\c2cccnc2)Sc2ccccc21	FLuc inhib CS 60.5
COc1ccc2c(C)cc(N3CCOCC3)nc2c1	none
Cc1ccn2cc(C(=O)Nc3ccc4c(c3)OCCO4)nc2c1	FLuc inhib CS 73, STAT1 activator 150, APP 5'UTR act 143 (no result: Pf gamet viab)
Cc1nn2c(-c3ccccc3)ccnc2c1-c1ccccc1	none (no result: Pf gamet viab)
Oc1c(C(c2ccccn2)N2CCCCC2)cc(Cl)c2cccnc12 (centres undefined)	NF-kB neuron act 4.9
COc1ccc(N(CC(=O)NCCSCc2ccccc2Cl)S(C)(=O)=O)cc1Cl	none (no result: FLuc inhib CS, STAT1 activator, APP 5'UTR act, NF-kB neuron act, FLuc act counter)
N=C1S/C(=C\c2ccc(-c3cccc(Cl)c3)o2)C(=O)N1c1nccs1	none
CC(C)(C)OC1NS(=O)(=O)OCC1NCOC(Cl)(Cl)Cl (centres undefined)	none (no result: FLuc inhib CS, STAT1 activator, APP 5'UTR act, NF-kB neuron act, FLuc act counter)
CCn1c(=S)sc2nc(C)sc21	none (no result: FLuc inhib CS, NF-kB neuron act, Pf gamet viab, FLuc act counter)
COc1ccc(C(=O)Nc2ccc(O)cc2C(=O)O)cc1	FLuc inhib CS 63
CC(=O)N(C)c1ccc(N=Nc2c(C)[nH]n(-c3ccccc3)c2=O)cc1	none (no result: FLuc inhib CS, STAT1 activator, APP 5'UTR act, NF-kB neuron act, FLuc act counter)
Cc1cc(/C=C(/C#N)c2nc3ccccc3[nH]2)c(C)n1-c1cccc([N+](=O)[O-])c1	none
COc1ccccc1N1CCN(CCCCOc2ccc(C)cc2C)CC1	none (no result: FLuc inhib CS, STAT1 activator, APP 5'UTR act, NF-kB neuron act, FLuc act counter)
Cc1ccc(C(=O)NNC(=O)CCN2C(=O)C3CCCCC3C2=O)cc1 (centres undefined)	none
CCCNC(=O)c1oc2ccc3c(c2c1C)C(=O)CC(C)(C)O3	FLuc inhib CS 76, STAT1 activator 145, APP 5'UTR act 190, NF-kB neuron act 5.1
COC(=O)Cc1ccc(NC(=S)N2CCCCC2C)cc1 (centres undefined)	FLuc inhib CS 83
Cc1ccc(OCc2csc(N)n2)cc1	STAT1 activator 131
Cc1ccc(C2NC(=NCc3ccccc3)Nc3nc(C)cc(=O)n32)cc1 (centres undefined)	none (no result: FLuc inhib CS, STAT1 activator, APP 5'UTR act, NF-kB neuron act, FLuc act counter)
Cc1cccn2cc(-c3cccc(NC(=O)c4cccs4)c3)nc12	STAT1 activator 131 (no result: Pf gamet viab)
O=C(Nc1cccnc1)c1ccc(NC(=O)c2ccco2)cc1	none (no result: Pf gamet viab)
O=C(COC(=O)c1ccccc1[N+](=O)[O-])c1ccc(C2CCCCC2)cc1	FLuc inhib CS 80
CC(C)(C)NC(=O)CSc1nc(-c2ccc(F)cc2)cs1	FLuc inhib CS 55, STAT1 activator 141, NF-kB neuron act 4.7
CCOC(=O)c1cc(NC(=O)c2ccoc2C)cc(C(=O)OCC)c1	none
CCn1c(C)nc2cc(-c3nc4n(n3)Cc3ccccc3-4)ccc21	FLuc inhib CS 98 (no result: Pf gamet viab)
COc1ccccc1-c1nnc2n1N=C(c1ccc(O)c(O)c1)CS2	NF-kB neuron act 3.4 (no result: Pf gamet viab)
CN(C)c1ccc(C(=S)NCc2ccco2)cc1	STAT1 activator 133.7, NF-kB neuron act 8.07
O=S(=O)(c1ccccc1)N1CCNCC1	none (no result: FLuc inhib CS, STAT1 activator, APP 5'UTR act, NF-kB neuron act, FLuc act counter)
CCN(C(=O)Cn1c([N+](=O)[O-])cnc1C)c1ccccc1	none (no result: FLuc inhib CS, STAT1 activator, APP 5'UTR act, NF-kB neuron act, FLuc act counter)
COc1ccc(-c2nc(C3CCCCC3)no2)cc1OC	STAT1 activator 134 (no result: Pf gamet viab)
Cc1noc(C)c1Cc1ccc(O)cc1	none (no result: Pf gamet viab)
COc1ccc(C(=O)/C=C/NCc2ccc(C)cc2)cc1	none (no result: FLuc inhib CS, NF-kB neuron act, FLuc act counter)
N#C/C(=C\c1cc([N+](=O)[O-])c(N2CCOCC2)cc1N1CCOCC1)c1nc2ccccc2[nH]1	none
Cn1c(CNc2ccc(Cl)cc2)nc2ccccc21	STAT1 activator 143, APP 5'UTR act 175, NF-kB neuron act 3.9
Cc1ccc(C2CCN(C(=O)Nc3ccccc3)C2)cc1 (centres undefined)	none (no result: Pf gamet viab)
